The list is not random: actives were taken first. Their share in the collection is about 1.5%.
ERAP1 inh: ERAP1 (human) enzyme inhibition. Q9NZ08. recombinant ERAP1, Leu-AMC fluorescence, 60 min. inhibition, % at 10.7 µM. 340,000 tested, 0.15% active. AID 652197;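 active means mean replicate inhibition of at least 30%, or all replicates individually reaching that 30% level; inactive means mean below 30% and not every replicate reaching it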;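 further: 0% = neutral control wells and 100% = L-leucinethiol positive control wells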
S100A4 inh HTS: S100A4-myosin IIA interaction inhibition | P26447 | inhibition, % at 10.7 µM | 360,000 tested, 0.14% active | S100A4/TAMRA-MyoIIA peptide fluorescence polarization;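 active means mean inhibition of at least 70% across replicates, with every replicate also reaching that level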
Target sequence (P26447 whole entry, looked up): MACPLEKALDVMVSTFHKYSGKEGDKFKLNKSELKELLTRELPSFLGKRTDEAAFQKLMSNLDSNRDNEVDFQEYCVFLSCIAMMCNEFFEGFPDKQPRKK
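incubation = readout 5 min after mixing, signal stable up to 60 min | system = S100A4 monomer protein | buffer or medium = HEPES pH 7.2 with CaCl2, KCl, NaCl, DTT, Triton | benchmarks = neutral control DMSO, positive control TFP | also added = fluorescent myosin IIA peptide, 5 nM | compound dosing = one concentration per compound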
RAD52 inh: blocks human RAD52 DNA annealing; inhibition, % at 18.7 µM; P43351; recombinant RAD52 DNA annealing, FRET fluorescence; 360,000 tested, 0.46% active;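 active means every replicate showing at least 50% inhibition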
Target sequence (P43351 whole entry, looked up): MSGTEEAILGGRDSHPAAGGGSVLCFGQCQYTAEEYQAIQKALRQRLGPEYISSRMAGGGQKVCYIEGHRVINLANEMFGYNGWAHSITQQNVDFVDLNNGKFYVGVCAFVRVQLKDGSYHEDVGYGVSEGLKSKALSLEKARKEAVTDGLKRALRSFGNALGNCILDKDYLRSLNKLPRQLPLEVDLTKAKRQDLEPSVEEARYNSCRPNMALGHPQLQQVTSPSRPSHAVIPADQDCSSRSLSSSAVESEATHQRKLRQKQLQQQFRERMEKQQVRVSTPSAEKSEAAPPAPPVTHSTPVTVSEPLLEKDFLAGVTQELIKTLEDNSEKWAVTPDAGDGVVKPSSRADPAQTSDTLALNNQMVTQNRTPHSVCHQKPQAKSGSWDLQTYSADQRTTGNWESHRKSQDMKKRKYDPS
MLL AF4-AF9 inh: inhibitors of human MLL-AF4/AF9 interaction. P42568. AlphaScreen, biotin-AF4 peptide binding to FLAG-AF9. inhibition, % at 10 µM. 350,000 tested, 0.47% active;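 active means every replicate reaching a set inhibition limit, whatever the replicate mean, cut at about 25% in these data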;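 further: 0% = plate neutral control median and 100% = total signal loss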
INS-1E GSIS act: primary screen for activators of insulin secretion dependent on glucose, INS-1E cells, GLuc reporter luminescence | INS-1E GLuc reporter insulin secretion, 2-3 h | activation, % at 16.6 µM | 370,000 tested, 0.61% active | AID 743287;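 active means lowest replicate activation of at least 40%, so every replicate reaches that level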;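 further: 0% = median of neutral control wells and 100% = median of IBMX positive control wells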
* marks the source's active call; other numbers are inactive results; · = no result given.

SMILES | ERAP1 inh | S100A4 inh HTS | RAD52 inh | MLL AF4-AF9 inh | INS-1E GSIS act
COc1ccc(C(=O)/C=C2/c3ccccc3CC(C)(C)N2C)cc1OC | 5 | -41 | 2 | 7 | 41*
CCOc1ccc(C(=O)NCC(=O)OCCCC(=O)c2ccc(F)cc2)cc1OCC | -7 | -4 | -7 | 0 | 45*
Cc1ccc2oc(=O)cc(CN3CC(C)OC(C)C3)c2c1 (stereo not given) | 2 | -5 | -12 | -1 | 13
Cc1ccc(-c2ccc3c(c2)O[C@H](CN(C)S(C)(=O)=O)[C@@H](C)CN([C@H](C)CO)S3(=O)=O)cc1 | 1 | -30 | -4 | 0 | -8
NC(=O)c1sc2nc(-c3ccccc3)ccc2c1N | 1 | -2 | -20 | -8 | 5
C[C@@H]1CN([C@H](C)CO)C(=O)Cc2cc(NC(=O)CCN3CCOCC3)ccc2O[C@H]1CN(C)Cc1ccc2c(c1)OCO2 | 6 | 123* | 27 | -5 | 3
COc1ccc2c3c(n(C)c2c1)[C@@H](CO)NCC31CN(Cc2ccc(Cl)cc2)C1 | · | · | · | 45* | 2
CCCNC(=O)N1[C@H](CO)[C@@H]2c3ccccc3N(C(=O)c3ccc(F)cc3)C[C@@H]21 | 2 | 124* | 1 | 2 | -8
COc1ccc(C(=O)N2CCc3cc(OC)c(OC)cc3C2c2ccc(OC)c(OC)c2)cc1OC (stereo not given) | -5 | 2 | -12 | 8 | 48*
CONc1nc(NC(C)(C)C)nc(OCC#N)n1 | -2 | -3 | -7 | -3 | 65*
COc1cccc(-c2ccc(SCC(=O)NC3CCCCC3)nn2)c1 | -5 | 3 | -1 | 1 | 0
C[C@@H]1CN([C@H](C)CO)S(=O)(=O)c2ccc(C3=CCCC3)cc2O[C@H]1CN(C)C | 1 | -5 | 8 | -1 | 0
C[C@@H]1CN([C@H](C)CO)C(=O)Cc2cc(N(C)C)ccc2O[C@H]1CN(C)Cc1ccc(Cl)c(Cl)c1 | · | · | · | · | -16
COc1ccc2c3c([nH]c2c1)[C@@H](CO)N(C(=O)c1ccncc1)CC31CN(Cc2cccnc2)C1 | · | · | · | · | 11
CC=Cc1ccc2n(c1=O)C[C@H]1[C@H](CO)[C@@H](C(=O)NC3CCCC3)N(CCC)[C@@H]21 (mixture of isomers) | 0 | 4 | 92* | 0 | 1
Nc1[nH]c(C(=O)c2ccccc2)c(-c2c(F)cccc2F)c1C(=O)c1ccc(Cl)c(Cl)c1 | 0 | 3 | -5 | -1 | 177*
CCc1ccc(NS(=O)(=O)c2ccc3c(c2)oc(=O)n3C)cc1 | -4 | -5 | -7 | 35* | -9
COc1ccc(CC(=O)OCC(=O)c2ccc(OC)cc2)cc1 | · | · | · | · | 8
CCN1[C@@H]2Cn3c(ccc(/C=C/c4ccccc4)c3=O)[C@H]1[C@@H](C(=O)N1CCCCC1)[C@@H]2CO | · | · | · | · | -15
CN(C)C(=O)c1ccc(-c2ccc([C@@H]3[C@@H](CO)N4CCCCN(S(C)(=O)=O)C[C@@H]34)cc2)cc1 | 2 | -12 | -12 | -5 | -11
C[C@@H]1CN([C@@H](C)CO)C(=O)c2cc(N(C)C)ccc2O[C@@H]1CN(C)Cc1ccc(Cl)c(Cl)c1 | 0 | 5 | 0 | 33* | -26
COc1ccc2c3c(n(C)c2c1)[C@H](CO)NCC31CCN(Cc2cc(-c3ccccc3)on2)CC1 | -3 | 5 | 67* | 39* | 12
CC(=O)Nc1cccc2c1O[C@@H](CN(C)C(=O)NC(C)C)[C@H](C)CN(C)C2=O | · | · | · | · | 1
Cc1cc(=O)oc2c(CN3CCCCC3)c(O)ccc12 | 46* | -3 | -16 | -55 | ·
CCCNC(=O)Nc1ccc2c(c1)OC[C@@H](C)N(C(C)=O)C[C@@H](C)[C@H](OC)CN(C)C2=O | -4 | 6 | -13 | -6 | 15
SMILES | ERAP1 inh | S100A4 inh HTS | RAD52 inh | MLL AF4-AF9 inh | INS-1E GSIS act
O=C(Nc1ccccc1)N1CCCCN2[C@H](CO)[C@H](c3ccc(-c4ccccc4F)cc3)[C@H]2C1 | 0 | -4 | 50* | 12 | -33
C[C@H](CO)N1C[C@H](C)[C@H](CN(C)C)Oc2cc(C3=CCCC3)ccc2S1(=O)=O | -3 | 98* | 6 | -3 | -8
COc1ccccc1OCCn1ccnc1 | 0 | 5 | -3 | -1 | 9
C[C@H]1COCc2cn(nn2)CC[C@@H](Cc2ccccc2)C(=O)N1 | · | · | · | · | 1
COc1ccc(S(=O)(=O)N(C)c2ccc(C(=O)N3CCCC3)cc2)cc1OC | -2 | 0 | 9 | -1 | 43*
COc1ccc(Nc2nc(N)c([N+](=O)[O-])c(NCCO)n2)cc1 | 4 | -17 | -13 | 2 | 3
Cc1ccc(NC(=S)NCC2CCN(C(C)c3ccccc3)C2)cc1C (stereo not given) | 2 | 8 | 12 | 25* | -16
CC(=O)c1ccc(N2CCN(C(=O)c3ccc(Cl)c(NC4=NC5CS(=O)(=O)CC5S4)c3)CC2)cc1 (stereo not given) | 4 | -4 | -22 | -1 | 1
CCC(=O)N1CC2(C1)CN(Cc1ccc(OC)cc1)[C@@H](CO)c1[nH]c3cc(OC)ccc3c12 | · | · | · | · | 25
CCc1ccc(/C=C2/SC(=S)N(CCC(=O)NCCCN3CCOCC3)C2=O)cc1 | 0 | -8 | -25 | 12 | 5
c1ccc(-c2ccc(C3[C@H]4CNC[C@@H]3N4Cc3cccc(-c4ccncc4)c3)cc2)cc1 (stereo not given in full) | -3 | 1 | 59* | 4 | -8
C[C@H]1CN(C)C(=O)c2cccc([N+](=O)[O-])c2O[C@@H]1CN(C)C(=O)OC(C)(C)C | · | · | · | · | 18
O=C(c1cccnc1)N(Cc1ccccc1)c1ccccc1 | -6 | -3 | -11 | 5 | 117*
COc1ccc(C=C(C(=O)O)c2ccc(OC)cc2)cc1 | 0 | -7 | -21 | -2 | 49*
Cc1ccc(NC(=O)CC2S/C(=N/N=C/c3c[nH]c4ccccc34)NC2=O)cc1 (stereo not given) | · | · | · | · | 60*
C[C@H](CO)N1C[C@H](C)[C@@H](CN(C)CC2CC2)OCCCC[C@H](C)Oc2ccc(NC(=O)Nc3ccc4c(c3)OCO4)cc2C1=O | -1 | -3 | 48 | 29* | -6
COc1ccccc1OCCNC(=O)C1CCCCC1 | 32* | 0 | -2 | -1 | -10
O=C(COc1ccc(S(=O)(=O)N2CCCCC2)cc1Cl)N1CCCC1 | 0 | 2 | -16 | -2 | 2
CCC(=O)Nc1ccc2c(c1)C(=O)N(C)C[C@@H](OC)[C@H](C)CN(C(=O)Cc1ccccn1)[C@H](C)CO2 | -1 | -3 | -25 | -1 | 2
O=C(Nc1cccnc1)c1cnn2c(C(F)F)cc(C3CC3)nc12 | · | · | · | · | 60*
COc1ccc2c3c([nH]c2c1)[C@@H](CO)N(C(C)=O)CC31CCN(Cc2cc(-c3ccccc3)on2)CC1 | -2 | 7 | 12 | 36* | -22
CCOc1ccc(N2C(=O)CC(S/C(N)=N/N=C/c3cccs3)C2=O)cc1 (stereo not given) | · | · | · | · | 54*
Cc1cc(C)nc(NS(=O)(=O)c2ccc(N/C=C/C(=O)c3ccc(Cl)c(Cl)c3)cc2)n1 | · | · | · | · | 63*
COc1ccc(-c2ccc3c(c2)[C@@H]2[C@@H](CCN2S(=O)(=O)c2ccccc2F)[C@@H](CO)N3)cc1 | · | · | · | · | 15
C[C@H](CO)N1C[C@H](C)[C@H](CN(C)Cc2ccc(Cl)c(Cl)c2)Oc2ccc(N(C)C)cc2CC1=O | 0 | 8 | 4 | 19 | -4
Cc1cccc(-c2ccc(C3[C@@H]4CN(Cc5ccccc5)C[C@H]3N4)cc2)c1 (stereo not given in full) | 1 | 5 | 50* | 8 | 14
N#Cc1ccc(Oc2ccc(-c3cnc4ccccc4n3)cc2)cc1C#N | · | · | · | · | 11

Screens as filed in PubChem.
